Source: ChEMBL document CHEMBL1131156, “Studies on selectin blockers. 7. Structure-activity relationships of sialyl Lewis X mimetics based on modified Ser-Glu dipeptides” (J Med Chem, 1998)

Experiments:
E-selectin = biological target: T1, E-selectin (Homo sapiens, UniProt P16581); test: Displacement of sialyl Lewis X (sLex) from selectin E
T1 sequence (P16581 whole entry): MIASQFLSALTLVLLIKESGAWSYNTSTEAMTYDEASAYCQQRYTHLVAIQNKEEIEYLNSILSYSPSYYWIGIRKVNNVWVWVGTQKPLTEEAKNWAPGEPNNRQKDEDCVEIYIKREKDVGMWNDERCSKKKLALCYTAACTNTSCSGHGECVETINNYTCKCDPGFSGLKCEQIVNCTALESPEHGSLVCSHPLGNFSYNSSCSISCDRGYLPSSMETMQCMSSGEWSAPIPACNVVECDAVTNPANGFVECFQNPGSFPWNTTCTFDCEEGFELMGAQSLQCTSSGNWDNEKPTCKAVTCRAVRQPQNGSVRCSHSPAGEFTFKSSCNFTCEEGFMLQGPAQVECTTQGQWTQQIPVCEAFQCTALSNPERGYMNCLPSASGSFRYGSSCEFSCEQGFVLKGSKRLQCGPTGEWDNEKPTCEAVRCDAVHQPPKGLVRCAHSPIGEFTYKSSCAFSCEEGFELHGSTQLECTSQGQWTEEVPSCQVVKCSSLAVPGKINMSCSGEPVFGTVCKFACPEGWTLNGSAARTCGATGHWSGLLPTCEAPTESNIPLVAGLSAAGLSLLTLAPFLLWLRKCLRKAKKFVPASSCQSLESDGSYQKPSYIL

P-selectin [1] = biological target: T2, P-selectin (Homo sapiens, UniProt P16109); test: Inhibition of Selectin P binding
T2 sequence (P16109 whole entry): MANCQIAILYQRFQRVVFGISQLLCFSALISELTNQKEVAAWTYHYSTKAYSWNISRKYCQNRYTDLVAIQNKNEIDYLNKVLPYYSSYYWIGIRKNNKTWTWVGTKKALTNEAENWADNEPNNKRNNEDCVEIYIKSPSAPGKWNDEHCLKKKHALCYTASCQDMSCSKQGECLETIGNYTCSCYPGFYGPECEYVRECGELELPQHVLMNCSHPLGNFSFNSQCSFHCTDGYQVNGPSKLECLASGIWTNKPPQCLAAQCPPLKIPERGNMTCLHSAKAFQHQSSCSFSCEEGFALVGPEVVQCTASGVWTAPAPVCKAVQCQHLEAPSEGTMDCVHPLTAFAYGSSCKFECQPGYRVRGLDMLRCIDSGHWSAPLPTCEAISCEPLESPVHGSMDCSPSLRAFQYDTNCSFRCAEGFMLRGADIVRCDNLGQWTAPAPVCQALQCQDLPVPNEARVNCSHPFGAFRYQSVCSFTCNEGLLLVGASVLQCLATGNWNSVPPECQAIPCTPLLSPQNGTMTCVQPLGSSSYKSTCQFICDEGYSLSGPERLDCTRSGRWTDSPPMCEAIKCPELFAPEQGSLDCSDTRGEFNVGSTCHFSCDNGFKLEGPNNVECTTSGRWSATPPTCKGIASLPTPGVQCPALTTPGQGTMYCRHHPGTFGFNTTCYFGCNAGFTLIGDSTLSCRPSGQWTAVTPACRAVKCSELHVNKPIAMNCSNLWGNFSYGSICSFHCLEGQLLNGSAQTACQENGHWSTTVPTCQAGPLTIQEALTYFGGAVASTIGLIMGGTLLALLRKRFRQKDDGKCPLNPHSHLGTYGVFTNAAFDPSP
Procedure, shortened: (§1)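 Wells coated with sLeX pentasaccharide ceramide analogue (100 pmol/well, dried from 1:1 methanol/water), blocked with 5% BSA-1 mM CaCl2/50 mM imidazole (pH 7.2) 1 h RT. Selectin-Ig fusion was precomplexed 30 min RT with biotinylated goat F(ab')2 anti-human IgG/streptavidin-alkaline phosphatase. Compounds (DMSO stock 10 mM; […]) were incubated with complex 30 min RT, then in wells 45 min at 37 °C. Detection used p-nitrophenyl phosphate in diethanolamine, pH 9.8.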

L-selectin = biological target: T3, L-selectin (Homo sapiens, UniProt P14151); test: Inhibition of Selectin L binding; procedure, shortened: as §1
T3 sequence (P14151 whole entry): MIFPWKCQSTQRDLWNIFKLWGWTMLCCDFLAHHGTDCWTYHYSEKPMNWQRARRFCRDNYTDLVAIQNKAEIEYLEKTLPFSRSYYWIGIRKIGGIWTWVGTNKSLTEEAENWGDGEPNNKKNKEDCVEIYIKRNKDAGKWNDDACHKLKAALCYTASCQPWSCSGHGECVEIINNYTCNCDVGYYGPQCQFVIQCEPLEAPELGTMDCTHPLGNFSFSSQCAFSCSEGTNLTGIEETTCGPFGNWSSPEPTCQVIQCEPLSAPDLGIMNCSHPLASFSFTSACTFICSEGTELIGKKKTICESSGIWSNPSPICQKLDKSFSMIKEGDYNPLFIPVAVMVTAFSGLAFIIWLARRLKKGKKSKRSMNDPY

P-selectin [2] = biological target: T2, P-selectin; test: The compound was tested for the concentration to inhibit 50% of Selectin P by blocking its activity; range is 250-500

Compound: CCCCCCCCCCCCCCC(CCCCCCCCCCCCCC)C(=O)N[C@H](COC1OC(C)C(O)C(O)C1O)C(=O)NC(CC(=O)O)C(=O)NC (stereo partly specified)
- IC50 (E-selectin): > 500 µM
- IC50 (P-selectin [1]): 3.6 µM
- IC50 (L-selectin): 3.8 µM

Compound: CCCCCCCCCCCCCCCC(=O)N[C@H](COC1OC(C)C(O)C(O)C1O)C(=O)NC(CCC(=O)O)C(=O)NC (stereo partly specified)
- IC50 (P-selectin [2]): 250 µM
- IC50 (E-selectin): > 500 µM
- IC50 (L-selectin): 200 µM

Compound: CCCCCCCCCCCCCCC(CCCCCCCCCCCCCC)C(=O)N[C@H](CO[C@H]1O[C@H](CO)[C@@H](O)[C@@H](O)[C@@H]1O)C(=O)N[C@@H](CCC(=O)O)C(=O)NC
- IC50 (E-selectin): 3.5 µM
- IC50 (P-selectin [1]): 0.45 µM
- IC50 (L-selectin): 4 µM

Compound: CCCCCCCCCCCC(CCCCCCCCCCC)C(=O)N[C@H](COC1OC(C)C(O)C(O)C1O)C(=O)NC(CCC(=O)O)C(=O)NC (stereo partly specified)
- IC50 (E-selectin): 160 µM
- IC50 (P-selectin [1]): 15 µM
- IC50 (L-selectin): 12 µM

Compound: CCCCCCCCCCCCCCC(CCCCCCCCCCCCCC)C(=O)N[C@@H](CO[C@H]1O[C@@H](C)[C@@H](O)[C@H](O)[C@@H]1O)C(=O)N[C@@H](CCC(=O)O)C(=O)NC
- IC50 (E-selectin): > 1000 µM
- IC50 (P-selectin [1]): 0.6 µM
- IC50 (L-selectin): 1.8 µM

Compound: CCCCCCCCCCCCCCC(CCCCCCCCCCCCCC)C(=O)N[C@H](CO[C@H]1O[C@@H](C)[C@@H](O)[C@H](O)[C@@H]1O)C(=O)N[C@@H](CCC(=O)O)C(=O)NC
- IC50 (E-selectin): > 100 µM
- IC50 (P-selectin [1]): 0.3 µM
- IC50 (L-selectin): 1.6 µM

Compound: CCCCCCCCCCCCCCC(CCCCCCCCCCCCCC)C(=O)N[C@H](CO[C@H]1O[C@@H](C)[C@@H](O)[C@H](O)[C@@H]1O)C(=O)N[C@H](CCC(=O)O)C(=O)NC
- IC50 (E-selectin): > 1000 µM
- IC50 (P-selectin [1]): 0.3 µM
- IC50 (L-selectin): 0.7 µM

Compound: CCCCCCCCCCCCCCC(CCCCCCCCCCCCCC)C(=O)N[C@@H](CO[C@H]1O[C@@H](C)[C@@H](O)[C@H](O)[C@@H]1O)C(=O)N[C@H](CCC(=O)O)C(=O)NC
- IC50 (E-selectin): > 100 µM
- IC50 (P-selectin [1]): 0.3 µM
- IC50 (L-selectin): 0.8 µM

Compound: CCCCCCCCCCCCCCC(CCCCCCCCCCCCCC)C(=O)N[C@H](COC1OC(C)C(O)C(O)C1O)C(=O)N[C@@H](CCC(=O)OC)C(=O)NC (stereo partly specified)
- IC50 (E-selectin): > 500 µM
- IC50 (P-selectin [1]): 37 µM
- IC50 (L-selectin): > 500 µM

Compound: CCCCCCCCCCCCCCC(CCCCCCCCCCCCCC)C(=O)N[C@H](COC1OC(C)C(O)C(O)C1O)C(=O)NC(CCC(=O)O)C(=O)OC (stereo partly specified)
- IC50 (E-selectin): > 500 µM
- IC50 (P-selectin [1]): 1.6 µM
- IC50 (L-selectin): 2.4 µM

Compound: CCCCCCCCCCCCCCC(CCCCCCCCCCCCCC)C(=O)N[C@@H](CO[C@H]1O[C@H](CO)[C@@H](O)[C@@H](O)[C@@H]1O)C(=O)N[C@H](CCC(=O)O)C(=O)NC (stereo in doubt; 5b)
- IC50 (E-selectin): 16 µM
- IC50 (P-selectin [1]): 0.42 µM
- IC50 (L-selectin): 3.1 µM

Compound: CCCCCCCCCCCCCCC(CCCCCCCCCCCCCC)C(=O)N[C@@H](CO[C@H]1O[C@H](CO)[C@@H](O)[C@@H](O)[C@@H]1O)C(=O)N[C@H](CCC(=O)O)C(=O)NC (stereo in doubt; 5c)
- IC50 (E-selectin): > 1000 µM
- IC50 (P-selectin [1]): 0.68 µM
- IC50 (L-selectin): 4.2 µM

Compound: CCCCCCCCCCCCCCC(CCCCCCCCCCCCCC)C(=O)N[C@@H](CO[C@H]1O[C@H](CO)[C@@H](O)[C@@H](O)[C@@H]1O)C(=O)N[C@H](CCC(=O)O)C(=O)NC (stereo in doubt; 5d)
- IC50 (E-selectin): > 1000 µM
- IC50 (P-selectin [1]): 0.38 µM
- IC50 (L-selectin): 4.4 µM

Compound: CC(=O)N[C@H]1[C@H]([C@H](O)[C@H](O)CO)O[C@@](O[C@H]2[C@@H](O)[C@@H](CO)O[C@@H](O[C@@H]([C@H](O[C@@H]3O[C@@H](C)[C@@H](O)[C@@H](O)[C@@H]3O)[C@H](C=O)NC(C)=O)[C@H](O)CO)[C@@H]2O)(C(=O)O)C[C@@H]1O [SIALYL LEWIS X]
- IC50 (P-selectin [1]): > 1000 µM
- IC50 (L-selectin): > 1000 µM
